How the values were obtained:
[1] = biological target: Procathepsin L (Homo sapiens, UniProt P07711); experiment: Inhibitory concentration against Cathepsin L
In short: (§1)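 Cysteine protease assays. Peptide substrates were CBZ-L-lysine p-nitrophenyl ester, Z-Phe-Arg-NH-Mec and Z-Val-Val-Arg-NH-Mec. Values are means of experiments run in triplicate, given in µM.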

[2] = biological target: T1, Tyrosine-protein phosphatase non-receptor type 13 (Homo sapiens, UniProt Q12923); experiment: Inhibitory concentration against FAP-1 using lck-10mer as substrate
[3] = biological target: T2, Tyrosine-protein phosphatase non-receptor type 1 (Homo sapiens, UniProt P18031); experiment: Inhibitory concentration against PTP1B lusing lck-10mer as substrate
T2 sequence (P18031 whole entry): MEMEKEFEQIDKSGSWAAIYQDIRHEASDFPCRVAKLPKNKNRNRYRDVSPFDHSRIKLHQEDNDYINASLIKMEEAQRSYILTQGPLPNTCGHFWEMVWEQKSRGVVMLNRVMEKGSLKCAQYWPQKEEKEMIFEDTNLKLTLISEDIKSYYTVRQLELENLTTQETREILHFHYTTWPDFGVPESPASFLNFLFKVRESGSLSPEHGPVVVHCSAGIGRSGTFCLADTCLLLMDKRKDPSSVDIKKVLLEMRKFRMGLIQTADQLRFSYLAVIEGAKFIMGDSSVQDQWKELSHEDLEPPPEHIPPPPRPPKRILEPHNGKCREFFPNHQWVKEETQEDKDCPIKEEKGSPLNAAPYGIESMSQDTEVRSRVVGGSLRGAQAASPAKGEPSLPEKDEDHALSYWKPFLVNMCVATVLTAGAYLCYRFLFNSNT

[4] = biological target: T1, Tyrosine-protein phosphatase non-receptor type 13; experiment: Inhibitory concentration against FAP-1 using pNPP as substrate
[5] = biological target: Cathepsin S (Homo sapiens, UniProt P25774); experiment: Inhibitory concentration against Cathepsin S; in short: as §1
[6] = biological target: Cathepsin B (Homo sapiens, UniProt P07858); experiment: Inhibitory concentration against Cathepsin B; in short: as §1
[7] = system: T-cell; experiment: Cytotoxicity measured against human T-cells; format: functional
[8] = biological target: T1, Tyrosine-protein phosphatase non-receptor type 13; experiment: Inhibitory concentration against FAP-1 using lck-10 mer as substrate
[9] = biological target: T1, Tyrosine-protein phosphatase non-receptor type 13; experiment: Inhibitory concentration against FAP-1 pNPP
[10] = system: T-cell; experiment: In vitro inhibition of human T-cell proliferation; format: functional, cell-based
[11] = biological target: T3, Receptor-type tyrosine-protein phosphatase C (Homo sapiens, UniProt P08575); experiment: Inhibitory concentration against CD45 protein-tyrosine phosphatase using lck-10mer as substrate
T3 sequence (P08575 whole entry): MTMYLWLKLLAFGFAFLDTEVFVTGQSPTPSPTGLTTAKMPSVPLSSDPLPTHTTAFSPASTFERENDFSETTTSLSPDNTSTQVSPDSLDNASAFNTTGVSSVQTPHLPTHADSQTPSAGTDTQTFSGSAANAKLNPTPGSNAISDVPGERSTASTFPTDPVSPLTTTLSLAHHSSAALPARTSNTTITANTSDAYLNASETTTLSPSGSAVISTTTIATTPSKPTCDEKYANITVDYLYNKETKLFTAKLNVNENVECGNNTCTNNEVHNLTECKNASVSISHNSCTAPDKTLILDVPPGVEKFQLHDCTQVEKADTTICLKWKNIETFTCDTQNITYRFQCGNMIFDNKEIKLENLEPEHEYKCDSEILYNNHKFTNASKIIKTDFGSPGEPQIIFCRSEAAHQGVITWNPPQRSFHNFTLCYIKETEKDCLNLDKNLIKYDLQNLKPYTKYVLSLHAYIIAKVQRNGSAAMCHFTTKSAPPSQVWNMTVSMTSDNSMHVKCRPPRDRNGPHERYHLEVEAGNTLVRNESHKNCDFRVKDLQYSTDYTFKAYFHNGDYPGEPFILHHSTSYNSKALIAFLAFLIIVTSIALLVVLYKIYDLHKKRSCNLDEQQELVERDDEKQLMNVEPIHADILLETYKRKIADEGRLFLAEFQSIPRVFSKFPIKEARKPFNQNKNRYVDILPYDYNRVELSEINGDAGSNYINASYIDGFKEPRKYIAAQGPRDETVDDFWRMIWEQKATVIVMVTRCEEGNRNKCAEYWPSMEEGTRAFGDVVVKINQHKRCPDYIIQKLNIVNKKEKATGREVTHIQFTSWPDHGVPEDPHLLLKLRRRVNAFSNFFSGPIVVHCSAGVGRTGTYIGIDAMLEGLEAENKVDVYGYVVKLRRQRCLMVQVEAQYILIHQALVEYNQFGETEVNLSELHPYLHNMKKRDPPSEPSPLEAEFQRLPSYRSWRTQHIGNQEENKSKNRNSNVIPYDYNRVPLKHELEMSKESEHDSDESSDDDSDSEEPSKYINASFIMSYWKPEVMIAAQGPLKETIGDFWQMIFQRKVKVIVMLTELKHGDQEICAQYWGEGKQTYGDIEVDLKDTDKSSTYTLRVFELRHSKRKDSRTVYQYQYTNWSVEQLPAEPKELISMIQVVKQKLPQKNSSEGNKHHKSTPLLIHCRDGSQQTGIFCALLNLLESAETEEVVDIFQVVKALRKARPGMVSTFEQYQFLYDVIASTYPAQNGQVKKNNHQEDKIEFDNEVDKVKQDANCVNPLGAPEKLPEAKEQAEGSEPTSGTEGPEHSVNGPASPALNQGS

T1 sequence (Q12923 whole entry): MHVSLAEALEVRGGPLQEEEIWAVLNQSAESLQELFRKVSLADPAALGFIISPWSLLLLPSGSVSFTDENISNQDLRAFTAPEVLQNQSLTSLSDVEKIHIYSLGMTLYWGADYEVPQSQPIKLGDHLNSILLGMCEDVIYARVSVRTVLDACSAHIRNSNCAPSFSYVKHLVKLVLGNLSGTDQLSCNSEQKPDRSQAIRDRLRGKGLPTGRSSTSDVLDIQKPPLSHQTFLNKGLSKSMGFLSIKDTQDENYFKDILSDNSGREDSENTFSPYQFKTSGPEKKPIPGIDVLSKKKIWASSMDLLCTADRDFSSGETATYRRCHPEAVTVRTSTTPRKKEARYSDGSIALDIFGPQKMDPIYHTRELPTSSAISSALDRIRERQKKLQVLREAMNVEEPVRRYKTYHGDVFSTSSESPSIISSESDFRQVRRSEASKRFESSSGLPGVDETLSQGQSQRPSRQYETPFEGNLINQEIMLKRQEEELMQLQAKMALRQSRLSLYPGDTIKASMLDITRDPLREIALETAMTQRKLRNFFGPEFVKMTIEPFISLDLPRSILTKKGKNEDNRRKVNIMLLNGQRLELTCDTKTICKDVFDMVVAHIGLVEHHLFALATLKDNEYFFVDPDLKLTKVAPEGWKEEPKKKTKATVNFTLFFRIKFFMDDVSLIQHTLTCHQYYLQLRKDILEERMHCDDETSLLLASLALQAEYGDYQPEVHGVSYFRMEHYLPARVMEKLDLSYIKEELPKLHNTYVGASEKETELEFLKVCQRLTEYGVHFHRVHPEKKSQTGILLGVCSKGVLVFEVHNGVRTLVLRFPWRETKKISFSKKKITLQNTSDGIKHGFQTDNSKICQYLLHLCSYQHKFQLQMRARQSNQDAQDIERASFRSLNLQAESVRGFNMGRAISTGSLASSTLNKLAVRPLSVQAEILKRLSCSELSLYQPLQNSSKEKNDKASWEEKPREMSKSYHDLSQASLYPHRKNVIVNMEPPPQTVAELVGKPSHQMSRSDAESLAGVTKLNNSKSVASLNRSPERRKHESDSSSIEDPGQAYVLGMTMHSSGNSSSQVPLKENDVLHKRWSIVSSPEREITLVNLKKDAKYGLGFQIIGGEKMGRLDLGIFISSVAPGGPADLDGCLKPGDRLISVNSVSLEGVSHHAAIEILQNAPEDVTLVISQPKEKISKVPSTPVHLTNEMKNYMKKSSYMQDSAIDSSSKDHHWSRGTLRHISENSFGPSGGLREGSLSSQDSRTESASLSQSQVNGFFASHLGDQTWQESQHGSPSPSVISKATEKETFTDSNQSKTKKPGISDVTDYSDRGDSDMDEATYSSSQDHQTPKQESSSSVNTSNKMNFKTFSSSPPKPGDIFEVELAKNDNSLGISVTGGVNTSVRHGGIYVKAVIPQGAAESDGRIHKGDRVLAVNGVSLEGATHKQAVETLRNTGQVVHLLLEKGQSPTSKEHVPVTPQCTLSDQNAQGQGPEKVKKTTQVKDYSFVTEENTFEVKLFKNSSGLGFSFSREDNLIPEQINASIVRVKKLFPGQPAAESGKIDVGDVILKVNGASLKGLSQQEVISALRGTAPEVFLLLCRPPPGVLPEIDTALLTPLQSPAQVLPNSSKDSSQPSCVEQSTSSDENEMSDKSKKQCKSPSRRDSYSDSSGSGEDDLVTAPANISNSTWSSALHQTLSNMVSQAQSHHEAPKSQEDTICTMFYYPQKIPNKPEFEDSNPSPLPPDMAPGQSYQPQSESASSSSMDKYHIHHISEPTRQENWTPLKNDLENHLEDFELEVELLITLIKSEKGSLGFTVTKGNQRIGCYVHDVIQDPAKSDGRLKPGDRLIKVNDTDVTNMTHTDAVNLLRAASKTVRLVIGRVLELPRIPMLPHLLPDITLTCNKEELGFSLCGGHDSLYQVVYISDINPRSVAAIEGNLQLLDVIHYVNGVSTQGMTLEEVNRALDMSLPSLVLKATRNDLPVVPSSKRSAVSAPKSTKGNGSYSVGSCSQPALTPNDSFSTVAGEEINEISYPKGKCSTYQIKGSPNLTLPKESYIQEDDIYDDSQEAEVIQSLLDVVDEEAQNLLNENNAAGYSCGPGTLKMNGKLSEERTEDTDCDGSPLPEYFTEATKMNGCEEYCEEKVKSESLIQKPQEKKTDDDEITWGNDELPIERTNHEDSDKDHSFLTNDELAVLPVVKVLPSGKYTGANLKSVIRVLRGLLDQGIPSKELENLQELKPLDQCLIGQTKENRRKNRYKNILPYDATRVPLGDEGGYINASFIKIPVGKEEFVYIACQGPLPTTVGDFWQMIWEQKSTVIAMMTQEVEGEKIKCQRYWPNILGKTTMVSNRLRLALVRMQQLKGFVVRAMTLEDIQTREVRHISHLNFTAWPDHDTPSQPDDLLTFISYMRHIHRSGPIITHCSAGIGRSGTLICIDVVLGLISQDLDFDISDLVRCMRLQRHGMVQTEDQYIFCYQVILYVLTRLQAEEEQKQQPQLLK
Sequence of Procathepsin L (P07711 whole entry): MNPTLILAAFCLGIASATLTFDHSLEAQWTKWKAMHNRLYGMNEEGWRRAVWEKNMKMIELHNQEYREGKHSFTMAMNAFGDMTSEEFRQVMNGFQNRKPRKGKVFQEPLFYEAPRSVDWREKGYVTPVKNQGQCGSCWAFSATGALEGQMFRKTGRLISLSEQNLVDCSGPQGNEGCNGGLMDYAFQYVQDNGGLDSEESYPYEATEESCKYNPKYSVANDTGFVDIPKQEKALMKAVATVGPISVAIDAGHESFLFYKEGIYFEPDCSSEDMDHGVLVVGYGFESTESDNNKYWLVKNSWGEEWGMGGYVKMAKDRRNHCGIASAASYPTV
Sequence of Cathepsin S (P25774 whole entry): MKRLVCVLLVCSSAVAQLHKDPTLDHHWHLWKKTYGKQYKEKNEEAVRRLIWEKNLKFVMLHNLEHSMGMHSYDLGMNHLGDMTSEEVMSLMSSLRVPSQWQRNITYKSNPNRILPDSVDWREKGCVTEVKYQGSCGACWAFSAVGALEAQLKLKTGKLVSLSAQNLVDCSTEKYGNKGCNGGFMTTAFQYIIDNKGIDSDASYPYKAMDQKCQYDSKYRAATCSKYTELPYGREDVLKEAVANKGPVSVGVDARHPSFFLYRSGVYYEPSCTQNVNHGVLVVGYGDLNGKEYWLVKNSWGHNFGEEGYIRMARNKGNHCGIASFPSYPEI

IC50 [1] [µM] | IC50 [2] [µM] | IC50 [3] [µM] | IC50 [4] [µM] | IC50 [5] [µM] | IC50 [6] [µM] | IC50 [8] [µM] | IC50 [9] [µM] | IC50 [11] [µM] | Compound | CC50 [7] [µM] | IC50 [10] [µM]
0.6 | > 30 | > 30 | 4.7 | 6 | > 10 | – | – | – | Nc1ccc2c(c1)C(=O)C(=O)c1ccccc1-2 | 5 | –
0.9 | – | – | – | > 10 | > 10 | > 30 | 15 | 1.9 | O=C(O)CNC(=O)c1ccc2c(c1)C(=O)C(=O)c1ccccc1-2 | > 30 | 4.4
